In publication PMC9989852 (Food and chemical toxicology : an international journal …, 2022):

Experiments:
spleen = assay: Spleen phenotyping by flow cytometry after 28-day dermal exposure; assay type: in vivo, B6C3F1 mice; details: 28 days
How it was run: (§1)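 Female B6C3F1 mice (5/group) received 25 μl/ear daily to the dorsal ears in acetone. About 24 h after the last dose, tissues went into RPMI: both auricular dLNs, half spleen and one ear pinna. Single-cell suspensions were acquired on an LSR II, with populations gated per supplemental strategy and FMO gating controls. Results are mean ± SE, n=5, by one-way ANOVA.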

pH of PFAS = assay type: physicochemical; details: PFAS (5%) in PBS, free acid form
B6C3F1 mice = assay: Serum chemistries after 28-day dermal exposure; assay type: in vivo; details: 28 days
How it was run: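 Female B6C3F1 mice received daily dorsal ear application (25 μl/ear, acetone vehicle). About 24 h after the last dose, blood was taken by cardiac puncture. Serum was separated by centrifugation and stored at −20 °C. ALKP, BUN, glucose and cholesterol were read on a Catalyst DX analyzer. Data are mean ± SE of 4–5 mice, ANOVA with Dunnett's; ALKP was also tested by linear regression (p < 0.05).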

ear pinna = assay: Skin; assay type: in vivo, B6C3F1 mice; details: dermal, 28 days
How it was run: as §1

[1] = ref Russell et al., 2015, Xu et al., 2020; cited from earlier work

O=C(O)C(F)(F)C(F)(F)C(F)(F)C(F)(F)C(F)(F)C(F)(F)F [PFHpA, Perfluoroheptanoic acid]
spleen MFI of CD86 on B-cells (spleen; 1.25%): increase
spleen frequency of CD8^+ T-cells (spleen; 1.25%): significant decrease
spleen frequency of eosinophils (spleen; 1.25%): significant decrease
spleen MFI of CD86 on B-cells (spleen; 2.5%): increase
spleen MFI of MHCII on B-cells (spleen; 2.5%): increase
spleen MFI of CD86 on B-cells (spleen; 5%): increase
spleen MFI of MHCII on B-cells (spleen; 5%): increase
spleen NK cell frequency (spleen; 5%): increase
spleen frequency of B-cells (spleen; 5%): significant decrease
spleen frequency of total DCs (spleen; 5%): increase
spleen number of NK cells (spleen; 5%): increase
pH (pH of PFAS): 1.49
serum ALKP (B6C3F1 mice; 1.25–5%, linear regression p < 0.05, not significant via ANOVA): significant linear regression increase
serum glucose, increase compared to vehicle control (B6C3F1 mice; 5%): 30%
serum urea nitrogen (BUN), decrease (B6C3F1 mice; 5%): 30%
serum alanine aminotransferase (ALT) (B6C3F1 mice; any concentration, data not shown): No change
Ear CD4^+ cell number (ear pinna; 1.25%): 1.49 ± 0.38 × 10^3
Ear CD4^+ frequency (ear pinna; 1.25%): 1.78 ± 0.19%
Ear CD8^+ cell number (ear pinna; 1.25%): 0.79 ± 0.14 × 10^2
Ear CD8^+ frequency (ear pinna; 1.25%): 0.11 ± 0.03%
Ear CD45^+ cell number (ear pinna; 1.25%): 8.01 ± 1.58 × 10^4
Ear CD45^+ frequency (ear pinna; 1.25%): 8.04 ± 1.11%
Ear CD lib- F4/80+ DCs cell number (ear pinna; 1.25%): 5.44 ± 0.94 × 10^2
Ear CDllb + F4/80+ DCs cell number (ear pinna; 1.25%): 4.52 ± 0.98 × 10^2
Ear CDllb- F4/80+ DCs frequency (ear pinna; 1.25%): 0.70 ± 0.05%
Ear CDllb- F4/80-DCs cell number (ear pinna; 1.25%): 1.12 ± 0.29 × 10^3
Ear CDllb- F4/80-DCs frequency (ear pinna; 1.25%): 1.34 ± 0.16 %
Ear Dendritic Cells cell number (ear pinna; 1.25%): 2.18 ± 0.47 × 10^3
Ear Dendritic Cells frequency (ear pinna; 1.25%): 2.69 ± 0.15%
Ear Eosinophils cell number (ear pinna; 1.25%): 1.41 ± 0.42 × 10^3
Ear Eosinophils frequency (ear pinna; 1.25%): 1.60 ± 0.26%
Ear NK cell number (ear pinna; 1.25%): 3.89 ± 0.91 × 10^2
Ear NK frequency (ear pinna; 1.25%): 0.48 ± 0.04%
Ear Neutrophils cell number (ear pinna; 1.25%): 1.59 ± 0.24 × 10^2
Ear Neutrophils frequency (ear pinna; 1.25%): 0.21 ± 0.02%
Ear Total Cellularity (ear pinna; 1.25%): 0.96 ± 0.08 × 10^6
Ear CD8^+ cell number (ear pinna; 2.5%): 1.77 ± 0.27 × 10^2
Ear CD8^+ frequency (ear pinna; 2.5%): 0.16 ± 0.01%
Ear CD lib- F4/80+ DCs cell number (ear pinna; 2.5%): 7.95 ± 0.98 × 10^2
Ear CDllb + F4/80+ DCs cell number (ear pinna; 2.5%): 13.00 ± 2.97 × 10^2
Ear CDllb + F4/80+ DCs frequency (ear pinna; 2.5%): 1.13 ± 0.12 %
Ear CDllb- F4/80+ DCs frequency (ear pinna; 2.5%): 0.75 ± 0.08 %
Ear CDllb- F4/80-DCs cell number (ear pinna; 2.5%): 2.42 ± 0.45 × 10^3
Ear Dendritic Cells frequency (ear pinna; 2.5%): 4.21 ± 0.26 %
Ear Eosinophils cell number (ear pinna; 2.5%): 5.54 ± 1.71 × 10^3
Ear Eosinophils frequency (ear pinna; 2.5%): 4.57 ± 0.96 %
Ear NK cell number (ear pinna; 2.5%): 7.43 ± 1.69 × 10^2
Ear NK frequency (ear pinna; 2.5%): 0.66 ± 0.08%
Ear Neutrophils cell number (ear pinna; 2.5%): 2.48 ± 0.43 × 10^2
Ear CD4^+ cell number (ear pinna; 5%): 6.06 ± 0.33 × 10^3
Ear CD4^+ frequency (ear pinna; 5%): 4.18 ± 0.24 %
Ear CD8^+ cell number (ear pinna; 5%): 2.81 ± 0.39 × 10^2
Ear CD8^+ frequency (ear pinna; 5%): 0.20 ± 0.03 %
Ear CD45^+ cell number (ear pinna; 5%): 14.60 ± 0.67 × 10^4
Ear CD45^+ frequency (ear pinna; 5%): 12.38 ± 0.81%
Ear CD lib- F4/80+ DCs cell number (ear pinna; 5%): 14.50 ± 0.97 × 10^2
Ear CDllb + F4/80+ DCs cell number (ear pinna; 5%): 18.90 ± 1.84 × 10^2
Ear CDllb + F4/80+ DCs frequency (ear pinna; 5%): 1.31 ± 0.14 %
Ear CDllb- F4/80+ DCs frequency (ear pinna; 5%): 1.00 ± 0.07 %
Ear CDllb- F4/80-DCs cell number (ear pinna; 5%): 3.38 ± 0.19 × 10^3
Ear CDllb- F4/80-DCs frequency (ear pinna; 5%): 2.32 ± 0.03%
Ear Dendritic Cells cell number (ear pinna; 5%): 7.25 ± 0.31 × 10^3
Ear Dendritic Cells frequency (ear pinna; 5%): 4.99 ± 0.15 %
Ear Eosinophils cell number (ear pinna; 5%): 6.45 ± 1.12 × 10^3
Ear Eosinophils frequency (ear pinna; 5%): 4.36 ± 0.63 %
Ear NK cell number (ear pinna; 5%): 7.96 ± 0.70 × 10^2
Ear NK frequency (ear pinna; 5%): 0.56 ± 0.07%
Ear Neutrophils cell number (ear pinna; 5%): 7.10 ± 1.15 × 10^2
Ear Neutrophils frequency (ear pinna; 5%): 0.49 ± 0.07 %
Ear Total Cellularity (ear pinna; 5%): 1.19 ± 0.08 × 10^6
estimated half-life in humans [1]: 62 to 70 days
